# Columns and labels:
# [1] = Aqueous stability, pH 4.88; format: physicochemical; conditions: Figure 3 conditions generally, especially acidic (pH 4.88)
# [2] = test system: colorectal tumor xenograft; conditions: cited from earlier work
# [3] = test system: HCT116 cells; test: Cell viability assay; format: cell-based, human; conditions: for IC50: Homo sapiens, HCT-116, read-out: antiproliferative activity
# How it was run: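 HCT116 cells (ATCC) were grown in DMEM with 10% FBS at 37 °C, 5% CO2. They were seeded at 1 × 10^4 cells/well and treated 24 h later with a range of test-compound concentrations or 1% EtOH solvent control. After 48 h, viability was read by MTT per the kit instructions.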
# [4] = test system: VEGFR2; test: Immunoblot of xenograft tumors for RTK; format: in vivo, mouse; conditions: higher dose (0.25 mg/kg), end of efficacy study
# [5] = test system: HCT116 xenograft; test: In vivo efficacy, HCT116 xenograft mouse model
# [6] = test system: met proto-oncogene receptor (MET); test: Immunoblot analysis for RTK; format: cell-based, human; conditions: HCT116, 24 h
# How it was run: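 HCT116 cells were seeded at 4 × 10^5 cells/well in 6-well plates and dosed the next day with graded test-compound concentrations or 1% EtOH. After 24 h, whole-cell lysates were made in PhosphoSafe buffer, protein was quantified by BCA, and equal protein was run on 4–12% SDS-PAGE. Blots on PVDF were probed with anti-Met plus secondary antibody, with chemiluminescent detection.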
# [7] = cited from earlier work
compound,measurement,setting,value
"CC[C@H](C)[C@H]1C(=O)N2CCC[C@H]2C(=O)O[C@H](C(C)(C)C)C[C@@H](C)C[C@H](O)[C@H](C)C2=N[C@@H](CCC(=O)N[C@@H](Cc3ccc(OC)cc3)C(=O)N(C)[C@@H](C)C(=O)N1C)CS2 [Compound 1a, apratoxin S4]",relative in vitro stability,[1],somewhat less stable than 1c
same,potency and efficacy versus apratoxin A,[2]; colorectal tumor xenograft model ref 2a,greater potency and efficacy
same,tolerability in vivo,[2]; ref 2a,much better tolerated
"CC[C@H](C)[C@H]1C(=O)N2CCC[C@H]2C(=O)O[C@H](C(C)(C)C)C[C@@H](C)C[C@H](O)CC2=N[C@@H](CCC(=O)N[C@@H](Cc3ccc(OC)cc3)C(=O)N(C)[C@@H](C)C(=O)N1C)CS2 [Compound 1b, Apratoxin S7]",IC50,[3],1 to 2 nM
same,relative in vitro stability,[1],somewhat less stable than 1c
"CC[C@H](C)[C@H]1C(=O)N2CCC[C@H]2C(=O)O[C@H](C(C)(C)C)C[C@@H](C)C[C@H](O)C(C)(C)C2=N[C@@H](CCC(=O)N[C@@H](Cc3ccc(OC)cc3)C(=O)N(C)[C@@H](C)C(=O)N1C)CS2 [Compound 1c, Apratoxin S8]",IC50,[3],1 to 2 nM
same,VEGFR2 expression levels in tumors,[4],detectable reduction in VEGFR2 expression levels
same,tumor growth inhibition,[5]; 0.1 mg/kg (~2 μg/mouse) daily ip for 16 days,about 50%
same,effect on tumor growth,[5]; 0.25 mg/kg (~5 μg/mouse) daily ip for 16 days,strongly retarded the tumor growth
same,"signs of toxicity (weight loss, abnormal behavior)",[5]; 0.1 and 0.25 mg/kg daily ip for 16 days,did not observe signs of toxicity
"CC[C@H](C)[C@H]1C(=O)N2CCC[C@H]2C(=O)O[C@H](C(C)(C)C)C[C@@H](C)C[C@H](O)[C@H](C)C2=N[C@H](CCC(=O)N[C@@H](Cc3ccc(OC)cc3)C(=O)N(C)[C@@H](C)C(=O)N1C)CS2 [Compound 1d, Apratoxin S9]",fold potency over the other apratoxins,"[3]; all three assays (cell growth, MET levels, VEGF-A secretion)",2–3 fold
same,relative in vitro stability,[1],slightly enhanced compared with that of 1a
same,potency in reducing MET levels,[6],picomolar (subnanomolar) potency
"CC[C@H](C)[C@H]1C(=O)N2CCC[C@H]2C(=O)O[C@H](C(C)(C)C)C[C@@H](C)C[C@H](O)[C@@H](C)C2=N[C@@H](CCC(=O)N[C@@H](Cc3ccc(OC)cc3)C(=O)N(C)[C@@H](C)C(=O)N1C)CS2 [Compound 34-epi-1a, apratoxin S6]",potency relative to 1a,[7]; ref 2a,same potency
CC[C@H](C)[C@H]1C(=O)N2CCC[C@H]2C(=O)O[C@H](C(C)(C)C)C[C@@H](C)C/C=C/C2=N[C@@H](CCC(=O)N[C@@H](Cc3ccc(OC)cc3)C(=O)N(C)[C@@H](C)C(=O)N1C)CS2 [apratoxin E],activity relative to other apratoxins,[7]; ref 1c,much reduced activity

# Source: article PMC3993931 (Journal of Medicinal Chemistry, 2014)
